In PubChem BioAssay AID720543 (The Scripps Research Institute Molecular Screening Center, 2013):
About 2,000 (0.54%) of roughly 370,000 compounds were called active. For the sample, actives were picked, then their nearest neighbours and some compounds at random. A number with no mark means an inactive call.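 The calls were made as follows: active = inhibition exceeding the mean over every tested compound plus 3 SD (cut at about 30% in these data); inactive = the rest.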

biological target: (Lyso)-N-acylphosphatidylethanolamine lipase (Mus musculus) (UniProt Q8VD66); assay: ABHD4 inhibitors, primary screen, biochemical, fluorescence polarization, mouse (AID 720543); settings: purified mABHD4, FP-Rh probe fluorescence polarization; at 8.92 µM; hits give high values;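 also: 0% = plate median of compound wells and 100% = S159A mutant with DMSO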
Summary of the method: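 Assay system: Wild-type mouse ABHD4 protein | Medium: HEPES pH 7.0 buffer, 150 mM NaCl, 0.01% Pluronic F-127 | Incubation: Enzyme–compound pre-incubation 45 min, then probe 60 min, both 25 °C | Technique: Fluorescence polarization with parallel and perpendicular emission, 525/598 nm | Evaluation: % inhibition of FP-Rh probe binding versus controls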

Sequence of (Lyso)-N-acylphosphatidylethanolamine lipase (Mus musculus) (Q8VD66 whole entry, looked up): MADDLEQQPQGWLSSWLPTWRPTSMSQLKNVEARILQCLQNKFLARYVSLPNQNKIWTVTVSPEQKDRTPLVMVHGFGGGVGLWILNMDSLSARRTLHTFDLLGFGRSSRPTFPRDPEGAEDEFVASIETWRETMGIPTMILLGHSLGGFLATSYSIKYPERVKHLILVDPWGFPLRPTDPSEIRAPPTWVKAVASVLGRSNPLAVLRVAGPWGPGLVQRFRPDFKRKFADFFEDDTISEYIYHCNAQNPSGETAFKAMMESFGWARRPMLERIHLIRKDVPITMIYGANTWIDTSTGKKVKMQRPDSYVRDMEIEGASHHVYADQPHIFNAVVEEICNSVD

First: O=C(C1CCN(S(=O)(=O)c2ccc(Br)s2)CC1)N1CCN(c2ccccc2)CC1
Second: Cc1cccc(N2CCN(C(=O)c3ccccc3NC(=O)C3CCCCC3C(=O)O)CC2)c1 (centres undefined)
The inhibition of the first is lower: 1.42% for the first, 2.26% for the second.

Going from `COc1ccc(-n2c(SCC(=O)NC3CCCC3)nnc2-c2ccncc2)cc1` to `O=C(CSc1nnc(-c2ccccn2)n1-c1ccc(Cl)cc1)Nc1ccccc1-c1ccccc1`, the inhibition falls from 3.8% to -9.15%.

First: CCn1c(/C=C/Nc2ccccc2)[n+](CC)c2ccc(C(=O)OCC(F)(F)F)cc21
Second: CC(=O)Nc1nc2ncccn2c1-c1ccc(C(F)(F)F)cc1
The inhibition of the first is lower: -4.64% for the first, 5.78% for the second.

First: CC(c1c[nH]c2ccccc12)c1c(-c2ccccc2)n(C)c2ccccc12 (centres undefined)
Second: CCCN1C(=O)c2[nH]nc(-c3ccccc3)c2C1c1ccccc1 (centres undefined)
The inhibition of the first is lower: -21.7% for the first, -7.15% for the second.

First: Cc1nc2cc(C(F)(F)F)ccc2n1CCNc1nc(-c2cc(Cl)c(N)c(Cl)c2)cs1
Second: Cc1nc(CNc2ncnc3ccc(-c4ccc5c(c4)OCO5)cc23)cs1
The inhibition of the first is higher: 5.15% for the first, -1.75% for the second.

First: CC1CCCCN1C(=O)Cn1c(=O)oc2cc(S(=O)(=O)N3CCCCC3)ccc21 (centres undefined)
Second: CCOC(=O)C1CCN(C(=O)c2oc3ccc(S(=O)(=O)N4CCCCCC4)cc3c2C)CC1
The inhibition of the first is higher: 8.03% for the first, 6.37% for the second.

First: Cc1ccccc1NC(=O)C1CCN(c2ncccn2)CC1
Second: CS(=O)(=O)N1CCCC(C(=O)Nc2ccccc2C(F)(F)F)C1 (centres undefined)
The inhibition of the first is higher: -7.6% for the first, -11.1% for the second.

Compared with `COC(=O)C1CCCCN1C(=O)c1ccc(OC2CCN(C(C)=O)CC2)c(OC)c1` (centres undefined), `CCOC(=O)C1CCN(C(=O)C2(NC(=O)Nc3cccc(F)c3)CCCCC2)CC1` is higher in inhibition: -4.35% for the first, -0.97% for the second.

Going from `COc1ccc(-c2ccccc2C2Cc3nnccc3CN2C(=O)Nc2ccccc2)cc1` (centres undefined) to `CC(=O)Nc1ccc(OC[C@@H](O)CN2CCC(C(O)(c3ccccc3)c3ccccc3)CC2)cc1`, the inhibition rises from -13% to -3.77%.

First: COc1ccc(C(C#N)Nc2ccc(C)cc2)cc1 (centres undefined)
Second: COc1ccc(-c2noc(C(C)NS(=O)(=O)c3ccc(NC(C)=O)cc3)n2)cc1 (centres undefined)
The inhibition of the first is higher: 0.68% for the first, 0.4% for the second.

Compared with `COCCn1c(N)c(NCc2ccccc2)c(=O)[nH]c1=O`, `COCCCN(C(=O)CSCc1ccc(C)cc1)c1c(N)n(Cc2ccccc2)c(=O)[nH]c1=O` is lower in inhibition: 7.29% for the first, 2.08% for the second.

Going from `CC(NC(=O)C1CCCN(S(=O)(=O)c2ccc(-n3cnnn3)cc2)C1)c1ccc(F)cc1` (centres undefined) to `CC(NC(=O)CCCC1CCCCC1)c1ccc(S(N)(=O)=O)cc1` (centres undefined), the inhibition falls from -0.78% to -16%.

First: Cc1ccc(S/C(=N\S(=O)(=O)c2ccc(Cl)cc2)c2ccccc2)cc1
Second: CCOc1ccc(Oc2c(Cl)cnn(-c3ccc(C)cc3)c2=O)cc1
The inhibition of the first is higher: 7.36% for the first, 5.6% for the second.

First: COc1ccc(C2Nc3ccccc3C(=O)N2Cc2cccs2)cc1COc1c(C)cccc1C (centres undefined)
Second: COc1ccc(Cn2ccc3ccc(-c4ccc5ccn(Cc6ccccc6C)c5c4)cc32)cc1
The inhibition of the first is lower: -15.8% for the first, 7.66% for the second.

Going from `CCOc1ccc2sc(NS(=O)(=O)c3ccc(N)cc3)nc2c1` to `COc1ccc2c(C(C)c3ccc(N)cc3)cn(C)c2c1` (centres undefined), the inhibition falls from 16.3% to -3.15%.

Compared with `COc1ccc(/C=C/c2nnc(NC(=O)C(C)C)s2)cc1`, `CCOc1ccc2nc(NCCNC(=O)C(C)(C)C)c(C)cc2c1` is lower in inhibition: -1.43% for the first, -2.62% for the second.

First: CN1CCN(C(=O)C(=O)c2cn(CC(=O)N3CCCC3)c3ccccc23)CC1
Second: CCOC(=O)[C@@]12CCC3=C1N(CCC3)C(=O)[C@H](CC(=O)N1CCN(C(=O)c3ccco3)CC1)C2
The inhibition of the first is higher: 8.39% for the first, 2.38% for the second.

First: Nc1nc2c(ncn2[C@@H]2O[C@H](C(=O)N[C@@H](Cc3ccccc3)C(=O)NCc3ccccc3)[C@@H](O)[C@H]2O)c(=O)[nH]1
Second: O=C(CCCc1ccccc1)NCc1ccccc1
The inhibition of the first is higher: 1.72% for the first, -1.11% for the second.

Going from `COC(=O)[C@]12C[C@H](CC(=O)NCC34CC5CC(CC(C5)C3)C4)C(=O)N(Cc3ccc(Cl)cc3Cl)C1=C[C@H](COCc1ccccc1)O[C@@H]2C` to `COC(=O)[C@]12C[C@H](CC(=O)NCc3ccccc3)C(=O)N(Cc3ccccc3)C1=C[C@H](COCc1ccccc1)O[C@@H]2C`, the inhibition falls from 2.69% to -5.73%.

First: O=C(NCc1ccccc1)[C@@H]1CCCN1C(=O)[C@@H](NS(=O)(=O)c1ccc(F)cc1F)C1CCCCC1
Second: CC(C)C[C@H](NC(=O)CC1CCCC1)C(=O)N1CCC[C@H]1C(=O)NCc1ccccc1
The inhibition of the first is lower: -7.63% for the first, 0.46% for the second.

First: COC(=O)[C@@]12CCCCC=C1N(CCc1ccc(Cl)cc1)C(=O)[C@H]2CC(=O)NCc1ccc(OC)c(OC)c1
Second: C=CCN1C(=O)[C@@H](CC(=O)NCCCOCCCC)[C@]2(C(=O)OCC)CCCCC/C=C/12
The inhibition of the first is higher: -1.49% for the first, -1.53% for the second.

First: O=C1CC(c2ccccc2)C(c2ccccc2)=NN1 (centres undefined)
Second: c1ccc(CNCc2ccc(CNCc3ccccc3)cc2)cc1
The inhibition of the first is lower: -2.08% for the first, 5.37% for the second.

Going from `CN(C(=O)COc1ncnc2c1cnn2-c1ccccc1)C1CCCCC1` to `CN(C(=O)CCn1c(=S)oc2ccccc21)C1CCCCC1`, the inhibition rises from -16.6% to 0.63%.

Going from `CCC(=O)Nc1ccc2c(c1)C(=O)N(C)[C@@H]1CC[C@@H](CC(=O)NCCc3ccccc3)O[C@H]1CO2` to `O=C(NCC1COc2ccccc2O1)c1ccc(NC(=O)c2cc(F)ccc2F)cc1` (centres undefined), the inhibition rises from -0.19% to 5.07%.

Compared with `CCOC(=O)C1CCN(C(=O)C(C)(C)NC(=O)Nc2ccccc2Cl)CC1`, `Cc1cccc(C)c1NC(=O)CS(=O)CC(=O)N1CCN(c2ccccc2)CC1` (centres undefined) is lower in inhibition: -3.65% for the first, -7.61% for the second.

First: CCN(CC)C(=O)CC[C@H]1CC[C@]2(CCCN(Cc3ccc(Cl)cc3)C2)O1
Second: CN(C)c1ccc(NC(=O)NC2CCCCN(Cc3ccc(Cl)cc3)C2=O)cc1 (centres undefined)
The inhibition of the first is lower: -3.65% for the first, 14% for the second.

Compared with `Cc1ccccc1N1CCN(Cc2nc(Cc3ccccc3F)no2)CC1`, `Fc1cccc(Cc2noc(CN3CCN(c4cnccn4)CC3)n2)c1` is higher in inhibition: -7.9% for the first, -0.5% for the second.

Going from `O=C(/C=C/c1ccc([N+](=O)[O-])cc1)NCCSCc1ccco1` to `Oc1ccc(N2CCN(C(=S)NCc3ccccc3)CC2)cc1`, the inhibition rises from -1.92% to 14.8%.

Going from `CCCCC(=O)N[C@@H]1CC[C@@]23CCCN2C(=O)CCC[C@H]3[C@H]1C` to `O=C1CC[C@@]23CCCN2C(=O)CCC[C@H]3[C@H]1Cc1ccccc1`, the inhibition falls from 3.19% to -0.8%.

Going from `CC1CCN(c2ccc(C(=O)Nc3nnc(C4CC4)s3)cc2[N+](=O)[O-])CC1` to `CC1CCN(c2ccc(S(=O)(=O)Nc3cc(C(=O)O)cc(C(=O)O)c3)cc2[N+](=O)[O-])CC1`, the inhibition falls from 2.94% to -0.48%.

Going from `Nn1c(SCC(=O)N2c3ccccc3Sc3ccccc32)nnc1-c1n[nH]c2c1CCC2` to `O=C(OCc1ccccc1)N1CCC2CC1c1cc(N3CCN(S(=O)(=O)c4cc(Cl)cc(Cl)c4)CC3)ccc12` (centres undefined), the inhibition rises from -15.8% to 2.29%.

Going from `CC1(C)OC(=O)C(=CNC(CO)C(=O)O)C(=O)O1` (centres undefined) to `Cc1cc2nc3c(=O)[nH]c(=O)nc-3n(C[C@H](O)[C@H](O)[C@H](O)CO)c2cc1C`, the inhibition rises from 5.15% to 15.4%.

Compared with `CC(C)NC(=O)/C(C#N)=C\c1ccc(N(C)C)c(Br)c1`, `CCOC(=O)[C@H]1[C@H]2COc3ccc(Cl)cc3[C@@H]2N2C(=O)c3cc(C)ccc3NC(=O)[C@@]12C` is lower in inhibition: 3.76% for the first, 2.18% for the second.

Compared with `OC(c1ccccc1)(c1ccccc1)C1CCN(CCCOc2ccc(-c3ccsc3)cc2)CC1`, `Cc1ccc(-c2nc(C3CCCN(S(=O)(=O)c4ccc(Br)s4)C3)no2)cc1` (centres undefined) is lower in inhibition: 13.8% for the first, 7.38% for the second.

With `CC(C)COC(=O)n1c(=O)oc2ccc(S(=O)(=O)N3CCCCC3)cc21` the inhibition was 42.3% (active).
With `Cc1coc2c(O)cc3c(c12)OC1(N2CCCCC2)C(=O)NCCCC31` (centres undefined) the inhibition was 35.3% (active).
For `Cc1cc2nc3c(=O)n(Cc4ccccc4)c(=O)[nH]c3nc2cc1N`, the inhibition was 56.4% (active).
With `CCOc1ccc2nc(Nc3nc4ccc(NC(C)=O)cc4s3)sc2c1` the inhibition was 35.1% (active).
With `COc1ccc2nc(Nc3nc4ccc(NC(C)=O)cc4s3)sc2c1` the inhibition was 37.7% (active).
With `CCOC(=O)Cn1c2c(n(-c3ccc(F)cc3)c1=O)C=C(c1ccccc1)[C@@H](C)C(C(=O)N(C)C1CCCCC1)=C2` the inhibition was 34.2% (active).
For `CN1C(=O)c2cccc3c(N)ccc(c23)C1=O`, the inhibition was 32.9% (active).
`Cc1nn(C)cc1N1C(=O)c2cccc3c(N)ccc(c23)C1=O` was tested, and the inhibition was 35.3% (active).
With `Cc1cccc(N2CCN(Cc3nc(C4CC4)no3)CC2)n1` the inhibition was 53.8% (active).
In the case of `CC1CCN(c2ccc(C(=O)O)cc2NS(=O)(=O)c2ccc(Br)s2)CC1`, the inhibition is reported as 40.3% (active).
`O=C1C=CC(=O)N1c1ccc(N2CCCCC2)cc1` was tested, and the inhibition was 40.5% (active).
`N#C/C(=C\c1ccc(O)c(O)c1)C(=O)NCc1ccccc1` was tested, and the inhibition was 47% (active).
For `Cc1cccc(N2CCN(c3ccc(NC(=O)/C=C\C(=O)O)cc3)CC2)c1`, the inhibition was 38.7% (active).
In the case of `Oc1ccc(CNc2ccccc2O)cc1`, the inhibition is reported as 37.8% (active).
With `CCOC(=O)[C@H]1Nc2ccc(Cl)cc2[C@@H]2[C@H]1C1CC(c3ccccc31)N2C(=O)OCc1ccccc1` (some centres undefined) the inhibition was 46.2% (active).
For `CCN(CC)CCCC(C)n1c2nc(=O)[nH]c(=O)c-2nc2cc(Cl)ccc21` (centres undefined), the inhibition was 29.5% (active).
